Data taken from ChEMBL document CHEMBL3758104, “Reinvestigating Old Pharmacophores: Are 4-Aminoquinolines and Tetraoxanes Potential Two-Stage Antimalarials?” (J Med Chem, 2016).
Active and inactive are the calls of the source. The calls are words filed in the database; no cut-off is given here.

How the values were obtained:
Plasmodium falciparum [1] = assay: Antimalarial activity against 4th to 5th gametocyte stage of Plasmodium falciparum 3D7elo1-pfs16-CBG99 assessed as inhibition of gametocyte viability by luciferase reporter gene assay; type: functional, organism-based
How it was run: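 Stage IV–V gametocytes of luciferase-expressing 3D7elo1-pfs16-CBG99 strain (CBG99 under pfs16 promoter); luciferase activity as viability read-out. Viability = 100×(treated−blank)/(untreated−blank), blank = 100 nM epoxomicin-treated sample. Epoxomicin and dihydroartemisinin as positive controls. IC50 from nonlinear regression of dose–response; mean of three experiments in duplicate.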

Plasmodium berghei [2] = assay: Antimalarial activity against sporozoite stage of Plasmodium berghei ANKA infected in C57BL/6J mouse assessed as reduction in liver parasite load at 50 mg/kg/, po administered for 3 days measured after 48 hrs by qRT-PCR analysis relative to control; type: functional; design: scale not given: the % may be the effect or the level left
How it was run: (§1)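 C57BL/6J mice, five per group, infected iv with luciferase-expressing P. berghei ANKA sporozoites. Compound given by oral gavage in DMSO + sunflower oil 24 h before, at, and 24 h after infection; controls got vehicle. Liver load measured 48 h post-infection by qRT-PCR of P. berghei 18S rRNA normalised to mouse Hprt, as % of controls; mean of two independent experiments.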

Plasmodium berghei [3] = assay: Antimalarial activity against sporozoite stage of Plasmodium berghei ANKA infected in C57BL/6J mouse assessed as reduction in liver parasite load at 100 mg/kg/, po administered for 3 days measured after 48 hrs by qRT-PCR analysis relative to control; type: functional; design: scale not given: the % may be the effect or the level left; how it was run: as §1
Plasmodium berghei [4] = assay: Antimalarial activity against sporozoite stage of Plasmodium berghei infected in human Huh7 cells assessed as inhibition of parasite infection pre-incubated for 24 hrs followed by parasite infection measured after 48 hrs by bioluminescence assay; type: functional, organism-based; settings: Huh-7
[5] = Selectivity ratio of IC50 for IV to V gametocyte stage of Plasmodium falciparum 3D7elo1-pfs16-CBG99 to IC50 for sporozoite stage of Plasmodium berghei infected in human Huh7; type: functional, Huh-7
Plasmodium berghei [6] = assay: Antimalarial activity against sporozoite stage of Plasmodium berghei infected in human Huh7 cells assessed as remaining parasite infection at 5 uM pre-incubated for 24 hrs followed by parasite infection measured after 48 hrs by bioluminescence assay; settings: Huh-7
[7] = Half life in human liver microsomes at 1 uM by LC-MS/MS analysis; type: ADME
HepG2 = assay: Cytotoxicity against human HepG2 cells after 48 hrs by MTT assay; type: cell-based; settings: HepG2, 48 h
Plasmodium berghei [8] = assay: Antimalarial activity against Plasmodium berghei ANKA infected in C57Bl6 mouse assessed as reduction of parasitemia at 160 mg/kg/day, po administered for day 3 to 5 measured on day 6 to 14 by Thompson test; type: functional, organism-based
How it was run: (§2)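 Modified Thompson test: C57Bl6 female mice inoculated intraperitoneally on day 0 with 1×10^6 P. berghei ANKA-infected erythrocytes; compound suspended in 0.5% hydroxyethylcellulose–0.1% Tween 80, given orally once daily on days 3, 4 and 5 post infection. Parasitemia by Giemsa-stained thin tail-blood smears on days 0, 3, 6, 10, 13, 17, 20, 24, 27, 31. Cure = survival without parasitemia to day 31.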

Plasmodium falciparum [9] = assay: Antimalarial activity against chloroquine-susceptible Plasmodium falciparum D6 after 48 hrs by [3H]hypoxanthine incorporation assay; type: functional, organism-based
How it was run: (§3)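 P. falciparum D6 (Sierra I/UNC clone), W2 (Indochina I clone), TM91C235 (South-East Asian clone) cultured with compound; growth inhibition by [3H]hypoxanthine incorporation (modified Desjardins/Milhous method). Chloroquine, mefloquine, artemisinin as positive controls. IC50 in nM; technical triplicates, curve fits R2 0.96–1.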

Plasmodium falciparum [10] = assay: Antimalarial activity against mutidrug resistant Plasmodium falciparum TM91C235 after 48 hrs by [3H]hypoxanthine incorporation assay; type: functional, organism-based; how it was run: as §3
Plasmodium falciparum [11] = assay: Antimalarial activity against chloroquine-resistant Plasmodium falciparum W2 after 48 hrs by [3H]hypoxanthine incorporation assay; type: functional, organism-based; how it was run: as §3
[12] = Half life in mouse liver microsomes at 1 uM by LC-MS/MS analysis; type: ADME
[13] = Selectivity index, ratio of IC50 for human HepG2 cells to IC50 for chloroquine susceptible Plasmodium falciparum D6; type: toxicity, cell-based; settings: read-out: Ratio IC50
Mus musculus [14] = assay: Toxicity in Plasmodium berghei ANKA infected C57Bl6 mouse at 160 mg/kg/day, po administered for 3 days measured 2 times a day for 31 days; type: organism-based; settings: in vivo, 744 h
Plasmodium berghei [15] = assay: Antimalarial activity against Plasmodium berghei ANKA infected in C57Bl6 mouse at 160 mg/kg/day, po measured on day 3 to 5 by Thompson test; type: functional
Mus musculus [16] = assay: Toxicity in Plasmodium berghei ANKA infected C57Bl6 mouse at 80 mg/kg/day, po administered for 3 days measured 2 times a day for 31 days; type: organism-based; settings: in vivo, 744 h
Plasmodium berghei [17] = assay: Antimalarial activity against Plasmodium berghei ANKA infected in C57Bl6 mouse at 80 mg/kg/day, po measured on day 3 to 5 by Thompson test; type: functional
Plasmodium berghei [18] = assay: Antimalarial activity against Plasmodium berghei ANKA infected in C57Bl6 mouse assessed as increase in cure rate at 80 mg/kg/day, po administered for day 3 to 5 by Thompson test; type: functional, organism-based; how it was run: as §2
Plasmodium berghei [19] = assay: Antimalarial activity against Plasmodium berghei ANKA infected in C57Bl6 mouse assessed as increase in survival rate at 80 mg/kg/day, po administered for day 3 to 5 by Thompson test; type: functional, organism-based; how it was run: as §2

| Compound | IC50 (Plasmodium falciparum [1]) | Activity (Plasmodium berghei [2]) | Activity (Plasmodium berghei [3]) | IC50 (Plasmodium berghei [4]) | Ratio IC50 [5] | % infection at 5 µM (Plasmodium berghei [6]) | half-life at 1 µM [7] | IC50 (HepG2) | Activity (Plasmodium berghei [8]) | IC50 (Plasmodium falciparum [9]) | IC50 (Plasmodium falciparum [10]) | IC50 (Plasmodium falciparum [11]) | half-life at 1 µM [12] | selectivity ratio [13] | Activity (Mus musculus [14]) | MST (Plasmodium berghei [15]) | Activity (Mus musculus [16]) | MST (Plasmodium berghei [17]) | Activity (Plasmodium berghei [18]) | Activity (Plasmodium berghei [19]) |
| --- | --- | --- | --- | --- | --- | --- | --- | --- | --- | --- | --- | --- | --- | --- | --- | --- | --- | --- | --- | --- |
| CCCNC(=O)CCC(C)[C@H]1CC[C@H]2[C@@H]3[C@H](OC(C)=O)C[C@@H]4CC5(CC[C@]4(C)[C@H]3C[C@H](OC(C)=O)[C@]12C)OOC1(CCCCC1)OO5 (stereo partly specified) | 1160 nM | 60% | 91% | 330 nM | 3.5 | 0.55% | – | – | – | – | – | – | – | – | – | – | – | – | – | – |
| CC(CCCNCCC12CC3CC(CC(C3)C1)C2)Nc1ccnc2cc(Cl)ccc12 (stereo unspecified) | – | – | – | – | – | – | 1 h | 13300 nM | Active | 7 nM | 14 nM | 26 nM | 1 h | 1900 | Non-toxic | 21.4 days | – | – | – | – |
| Fc1ccc2scc(CNCCCNc3ccnc4cc(Cl)ccc34)c2c1 | – | – | – | – | – | – | – | – | – | – | – | – | – | – | Toxic | – | Non-toxic | 14 days | inactive | inactive |
